Experimental data published in ChEMBL document CHEMBL1150585, “Phytotoxic compounds from Prionosciadium watsoni” (J Nat Prod, 2002).
Calls of active or inactive are those of the source. No cut-off for these calls is given here.

What was measured:
[1] = system: Amaranthus hypochondriacus; test: Phytotoxicity against Amaranthus hypochondriacus assessed as inhibition of radicle elongation by petri dish bioassay; assay type: functional, organism-based
Outline: (§1)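 Petri dish germination and radicle elongation bioassay on seedlings at 28 °C. Pure compounds tested at 10, 50, 100 and 200 µg mL-1, with 2,4-D as positive control. IC50 derived by Probit analysis from percent radicle growth or germination inhibition; ANOVA (p < 0.05).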

Echinochloa crus-galli = test: Phytotoxicity against Echinochloa crus-galli assessed as inhibition of radicle elongation by petri dish bioassay; assay type: functional, organism-based; outline: as §1
Calmodulin (Bos taurus) = Calmodulin (Bos taurus) (UniProt P62157); test: Binding affinity to bovine brain calmodulin assessed as modification of electrophoretic mobility at 0.033 ug/mL after 1.5 hrs by SDS-PAGE in presence of calcium chloride
Outline: (§2)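 Bovine brain and spinach calmodulin, 2 µg samples, pretreated 1.5 h at 30 °C with 1 mM CaCl2 and compound (0.033 µg/mL). Denaturing SDS-PAGE on 15% polyacrylamide gels in presence of Ca2+. Read-out is change in electrophoretic mobility relative to an untreated calmodulin lane.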

[2] = molecular target: Calmodulin (Spinacia oleracea) (UniProt P04353); test: Binding affinity to spinach calmodulin assessed as modification of electrophoretic mobility at 0.033 ug/mL after 1.5 hrs by SDS-PAGE in presence of calcium chloride; outline: as §2
Lemna aequinoctialis [3] = test: Phytotoxicity against Lemna paucicostata assessed as growth inhibition at 25 uM after 3 days relative to control; assay type: functional; details: 72 h, read-out: GI
Outline: (§3)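 Lemna culture of 10 colonies, three fronds each, in 3 mL half-strength Hunter's medium containing compound for 3 days (72 h). Percent growth inhibition is versus culture-medium control, as means of three replicates ± standard deviation; significance by Student's unpaired t-test.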

Lemna aequinoctialis [4] = test: Phytotoxicity against Lemna paucicostata assessed as chlorophyll reduction at 100 uM after 3 days by ultraviolet spectroscopy relative to control; assay type: functional; details: 72 h, read-out: GI
Outline: (§4)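 Duckweed (Lemna) culture: 10 colonies of three fronds each in 3 mL half-strength Hunter's medium with compound, run 3 days. Afterwards plants are removed from medium, blotted and extracted overnight in the dark with 5 mL DMSO. Chlorophyll is expressed on fresh weight basis. Reduction is relative to culture-medium control, as means of three replicates ± standard deviation, with Student's unpaired t-test.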

Lemna aequinoctialis [5] = test: Phytotoxicity against Lemna paucicostata assessed as growth inhibition at 100 uM after 3 days relative to control; assay type: functional; details: 72 h, read-out: GI; outline: as §3
Lemna aequinoctialis [6] = test: Phytotoxicity against Lemna paucicostata assessed as chlorophyll reduction at 12 uM after 3 days by ultraviolet spectroscopy relative to control; assay type: functional; details: 72 h; outline: as §4
Lemna aequinoctialis [7] = test: Phytotoxicity against Lemna paucicostata assessed as growth inhibition at 50 uM after 3 days relative to control; assay type: functional; details: 72 h, read-out: GI; outline: as §3
Lemna aequinoctialis [8] = test: Phytotoxicity against Lemna paucicostata assessed as chlorophyll reduction at 25 uM after 3 days by ultraviolet spectroscopy relative to control; assay type: functional; details: 72 h, read-out: GI; outline: as §4
Lemna aequinoctialis [9] = test: Phytotoxicity against Lemna paucicostata assessed as chlorophyll reduction at 50 uM after 3 days by ultraviolet spectroscopy relative to control; assay type: functional; details: 72 h, read-out: GI; outline: as §4
Lemna aequinoctialis [10] = test: Phytotoxicity against Lemna paucicostata assessed as growth inhibition at 12 uM after 3 days relative to control; assay type: functional; details: 72 h, read-out: GI; outline: as §3
Lemna aequinoctialis [11] = test: Phytotoxicity against Lemna paucicostata assessed as chlorophyll reduction at 200 uM after 3 days by ultraviolet spectroscopy relative to control; assay type: functional; details: 72 h, read-out: GI; outline: as §4
Lemna aequinoctialis [12] = test: Phytotoxicity against Lemna paucicostata assessed as growth inhibition at 200 uM after 3 days relative to control; assay type: functional; details: 72 h, read-out: GI; outline: as §3

SMILES	Activity (Calmodulin (Bos taurus))	Activity [2]	IC50 [1] [µM]	IC50 (Echinochloa crus-galli) [µM]	Activity [1]	Activity (Echinochloa crus-galli)	inhibition of growth at 25 µM (Lemna aequinoctialis [3]) [%]	inhibition of growth at 100 µM (Lemna aequinoctialis [4]) [%]	inhibition of growth at 100 µM (Lemna aequinoctialis [5]) [%]	chlorophyll reduction at 12 µM (Lemna aequinoctialis [6]) [%]	inhibition of growth at 50 µM (Lemna aequinoctialis [7]) [%]	inhibition of growth at 25 µM (Lemna aequinoctialis [8]) [%]	inhibition of growth at 50 µM (Lemna aequinoctialis [9]) [%]	inhibition of growth at 12 µM (Lemna aequinoctialis [10]) [%]	inhibition of growth at 200 µM (Lemna aequinoctialis [11]) [%]	inhibition of growth at 200 µM (Lemna aequinoctialis [12]) [%]
CC1(C)Oc2ccc3ccc(=O)oc3c2[C@@H](O)[C@H]1O	–	–	361	439	–	–	–	–	–	–	–	–	–	–	–	–
C/C=C(/C)C(=O)O[C@@H]1Cc2c(cc3oc(C)cc(=O)c3c2OC)OC1(C)C	Active	Active	143	26.4	–	–	–	–	–	–	–	–	–	–	–	–
COc1c2c(cc3oc(C)cc(=O)c13)OC(C)(C)[C@H](O)C2	Active	Active	383	461	Dose-dependent effect	Dose-dependent effect	–	–	–	–	–	–	–	–	–	–
C/C=C(/C)C(=O)O[C@@H]1Cc2c(ccc3ccc(=O)oc23)OC1(C)C [JATAMANSIN]	Active	Active	260	863	–	–	37.5	40.3	100	5.94	47.6	4.37	12.8	15.3	–	–
CC1(C)Oc2ccc3ccc(=O)oc3c2C[C@H]1O [(+)-LOMATIN]	Active	Active	344	296	Dose-dependent effect	Dose-dependent effect	–	–	–	–	–	–	–	–	–	–
CC(C)C(=O)O[C@@H]1Cc2c(ccc3ccc(=O)oc23)OC1(C)C	Active	Active	237	169	–	–	19.6	84.9	58.8	–	23.5	20	54.3	–	87.4	100
COc1c2c(cc3oc(C)cc(=O)c13)OC(C)(C)[C@H](OC(=O)C(C)C)C2	Active	Active	74.1	14.8	–	–	–	–	–	–	–	–	–	–	–	–

Continued, in another order:

Activity (Calmodulin (Bos taurus))	Activity [2]	SMILES	IC50 [1] [µM]	IC50 (Echinochloa crus-galli) [µM]	Activity [1]	Activity (Echinochloa crus-galli)	inhibition of growth at 25 µM (Lemna aequinoctialis [3]) [%]	inhibition of growth at 100 µM (Lemna aequinoctialis [4]) [%]	inhibition of growth at 100 µM (Lemna aequinoctialis [5]) [%]	chlorophyll reduction at 12 µM (Lemna aequinoctialis [6]) [%]	inhibition of growth at 50 µM (Lemna aequinoctialis [7]) [%]	inhibition of growth at 25 µM (Lemna aequinoctialis [8]) [%]	inhibition of growth at 50 µM (Lemna aequinoctialis [9]) [%]	inhibition of growth at 12 µM (Lemna aequinoctialis [10]) [%]	inhibition of growth at 200 µM (Lemna aequinoctialis [11]) [%]	inhibition of growth at 200 µM (Lemna aequinoctialis [12]) [%]
Active	Active	CC(C)C(=O)O[C@@H]1c2c(ccc3ccc(=O)oc23)OC(C)(C)[C@@H]1O	189	595	–	–	–	–	–	–	–	–	–	–	–	–
Active	Active	CCC(=O)O[C@@H]1c2c(ccc3ccc(=O)oc23)OC(C)(C)[C@@H]1OC(C)=O	396	439	–	–	–	–	–	–	–	–	–	–	–	–
Active	Active	CO[C@@H]1c2c(ccc3ccc(=O)oc23)OC(C)(C)[C@@H]1O	325	6.19	Dose-dependent effect	Dose-dependent effect	–	–	–	–	–	–	–	–	–	–
Active	Active	CO[C@H]1c2c(ccc3ccc(=O)oc23)OC(C)(C)[C@@H]1O	108	808	Dose-dependent effect	Dose-dependent effect	–	–	–	–	–	–	–	–	–	–
Active	Active	CC(=O)O[C@@H]1[C@H](OC(=O)C(C)C)c2c(ccc3ccc(=O)oc23)OC1(C)C [SERAVSHANIN]	402	162	–	–	–	–	–	–	–	–	–	–	–	–
Active	Active	C/C=C(/C)C(=O)O[C@@H]1[C@H](O)c2c(ccc3ccc(=O)oc23)OC1(C)C	262	155	–	–	–	–	–	–	–	–	–	–	–	–
